Key:
Yellow fever virus = experiment: Antiviral activity against YFV 17D infected in african green monkey Vero cells assessed as inhibition of virus-induced cytopathic effect after 1 week; assay type: functional, cell-based; conditions: 168 h
Procedure, shortened: (§1)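 Vero-B cells (ATCC CCL-81), grown in MEM with 10% FCS, seeded at 2 x 10⁴ cells/well in 2% FCS medium and left to adhere overnight. Infected with 100 CCID₅₀ of YFV-17D vaccine strain (one passage in Vero-B), then serial compound dilutions added. After one week, fixed with ethanol and stained with methylene blue. EC₅₀ for CPE inhibition and CC₅₀ from uninfected parallel cultures, both read visually.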

[1] = Cytotoxicity against african green monkey Vero cells after 1 week; assay type: cell-based; conditions: chlorocebus sabaeus
Procedure, shortened: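 Vero-B cells in MEM with 2% FCS, seeded at 7 x 10³ (DENV assay) or 2 x 10⁴ (YFV assay) cells/well and left to adhere overnight. Serial compound dilutions were added without virus and incubated one week. Cells were ethanol-fixed and stained with 1% methylene blue. CC50, the concentration inhibiting cell growth by 50%, was determined visually.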

[2] = Cytotoxicity against mosquito C6/36 cells after 1 week; assay type: cell-based; conditions: aedes albopictus
[3] = Selectivity index, ratio of CC50 for mosquito C6/36 cells to EC50 for DENV serotype 2 NGC
[4] = Selectivity index, ratio of CC50 for african green monkey Vero cells to EC50 for YFV 17D; procedure, shortened: as §1
dengue virus type 2 = experiment: Antiviral activity against DENV serotype 2 NGC infected in mosquito C6/36 cells assessed as inhibition of virus-induced cytopathic effect after 1 week; assay type: functional, organism-based; conditions: C6/36, 168 h

| SMILES | EC50 (Yellow fever virus) | CC50 at 168 h [1] | CC50 at 168 h [2] | Ratio CC50/EC50 [3] | Ratio CC50/EC50 [4] | EC50 (dengue virus type 2) |
| --- | --- | --- | --- | --- | --- | --- |
| O=c1ccn([C@@H]2O[C@H](COC(c3ccccc3)(c3ccccc3)c3ccccc3)[C@@H](O)[C@H]2O)c(=O)[nH]1 | 4 µM | 18 µM | 10 µM | 1.67 | 4.5 | 6 µM |
| O=c1ccn([C@@H]2O[C@H](COC(c3ccccc3)(c3ccccc3)c3ccccc3)[C@@H](OC(c3ccccc3)(c3ccccc3)c3ccccc3)[C@H]2O)c(=O)[nH]1 | 1 µM | > 85 µM | > 10 µM | >5 | >85 | 1.75 µM |
| O=c1ccn([C@@H]2O[C@H](COC(c3ccccc3)(c3ccccc3)c3ccccc3)[C@@H](O)[C@H]2OC(c2ccccc2)(c2ccccc2)c2ccccc2)c(=O)[nH]1 | 1.2 µM | > 100 µM | > 100 µM | >3 | >80 | 30 µM |
| O=c1ccn([C@@H]2O[C@H](CO)[C@@H](O)[C@H]2OC(c2ccccc2)(c2ccccc2)c2ccccc2)c(=O)[nH]1 | 25 µM | 35 µM | 40 µM |  | 1.4 |  |
| O=c1ccn([C@@H]2O[C@H](CO)[C@@H](OC(c3ccccc3)(c3ccccc3)c3ccccc3)[C@H]2O)c(=O)[nH]1 | 10 µM | 18 µM | 18 µM |  | 1.8 |  |
| O=c1ccn([C@H]2C[C@H](OC(c3ccccc3)(c3ccccc3)c3ccccc3)[C@@H](COC(c3ccccc3)(c3ccccc3)c3ccccc3)O2)c(=O)[nH]1 | 0.9 µM | > 65 µM | > 65 µM | >17 | >70 | 3.7 µM |
| O=c1ccn([C@H]2C[C@H](OC(c3ccccc3)(c3ccccc3)c3ccccc3)[C@@H](CO)O2)c(=O)[nH]1 | 1.5 µM | 4 µM | 5 µM |  | 2.7 |  |
| Cc1cn([C@H]2C[C@H](OC(c3ccccc3)(c3ccccc3)c3ccccc3)[C@@H](COC(c3ccccc3)(c3ccccc3)c3ccccc3)O2)c(=O)[nH]c1=O | 10 µM | 70 µM | 35 µM |  | 7 |  |
| Cc1cn([C@H]2C[C@H](O)[C@@H](COC(c3ccccc3)(c3ccccc3)c3ccccc3)O2)c(=O)[nH]c1=O |  | 8 µM | 4 µM |  |  |  |
| Cc1cn([C@H]2C[C@H](OC(c3ccccc3)(c3ccccc3)c3ccccc3)[C@@H](CO)O2)c(=O)[nH]c1=O | 10 µM | 18 µM | 10 µM |  | 1.8 |  |
| O=c1[nH]c(=O)n([C@@H]2O[C@H](COC(c3ccccc3)(c3ccccc3)c3ccccc3)[C@@H](O)[C@H]2O)cc1Cl | 2 µM | 5 µM | 5 µM |  | 2.5 |  |
| O=c1[nH]c(=O)n([C@@H]2O[C@H](COC(c3ccccc3)(c3ccccc3)c3ccccc3)[C@@H](OC(c3ccccc3)(c3ccccc3)c3ccccc3)[C@H]2O)cc1Cl | 0.7 µM | 2 µM | 1 µM |  | 2.9 |  |
| O=c1[nH]c(=O)n([C@@H]2O[C@H](COC(c3ccccc3)(c3ccccc3)c3ccccc3)[C@@H](O)[C@H]2OC(c2ccccc2)(c2ccccc2)c2ccccc2)cc1Cl | 0.75 µM | > 70 µM | 30 µM | 1.75 | >90 | 17 µM |
| O=c1[nH]c(=O)n([C@@H]2O[C@H](CO)[C@@H](O)[C@H]2OC(c2ccccc2)(c2ccccc2)c2ccccc2)cc1Cl | 15 µM | 30 µM | 30 µM |  | 2 |  |
| O=c1[nH]cnc2c1ncn2[C@@H]1O[C@H](COC(c2ccccc2)(c2ccccc2)c2ccccc2)[C@@H](OC(c2ccccc2)(c2ccccc2)c2ccccc2)[C@H]1O | < 0.4 µM | 10 µM | 10 µM | 6.6 | >40 | 1.5 µM |
| O=c1[nH]cnc2c1ncn2[C@@H]1O[C@H](COC(c2ccccc2)(c2ccccc2)c2ccccc2)[C@@H](O)[C@H]1OC(c1ccccc1)(c1ccccc1)c1ccccc1 |  | 10 µM | 6 µM |  |  |  |
| Oc1ncnc2c1ncn2[C@@H]1O[C@H](COC(c2ccccc2)(c2ccccc2)c2ccccc2)[C@@H](O)[C@H]1O |  | 30 µM | 30 µM |  |  |  |
| O=c1ccn([C@H]2C[C@H](O)[C@@H](COC(c3ccccc3)(c3ccccc3)c3ccccc3)O2)c(=O)[nH]1 | 3 µM | 5 µM | 8 µM |  | 1.7 |  |
